# Activity calls are given as the source filed them. The calls are words filed in the database; no cut-off is given here.
# Tests used:
# Mus musculus [1] = assay: Antihyperglycemic activity in ICR mouse assessed as reduction in postprandial blood glucose levels at 5 mg/kg, ig pretreated for 30 mins followed by oral sucrose challenge measured at 30 mins interval for 120 mins by OSTT; type: functional, organism-based
# [2] = Inhibition of rat intestinal alpha-glucosidase using p-nitrophenyl-alpha-D-glucopyranoside as substrate pretreated for 10 mins followed by substrate addition measured after 30 mins
# Procedure, shortened: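 Rat intestinal acetone powder (40 mg/mL in 100 mM PBS, pH 7) as enzyme source. Test agents were dissolved in PBS or MeOH–PBS (1:1), then preincubated with the enzyme for 10 min at 37 °C. p-Nitrophenyl-α-D-glucopyranoside was added (20 mM stock in PBS) and incubated for 30 min at 37 °C. Absorbance read at 405 nm; IC50 derived per earlier reports.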
# Mus musculus [3] = assay: Antihyperglycemic activity in ig dosed ICR mouse assessed as reduction in postprandial blood glucose levels pretreated for 30 mins followed by oral sucrose challenge measured at 30 mins interval for 120 mins by OSTT; type: functional, organism-based
# Alpha-glucosidase = target: T1, Alpha-glucosidase (Blautia obeum, UniProt A0A173Z7B1); assay: Inhibition of recombinant Ruminococcus obeum ATCC 29174 alpha-glucosidase expressed in Escherichia coli BL21(DE3) using p-nitrophenyl-alpha-D-glucopyranoside as substrate pretreated for 10 mins followed by substrate addition measured after 3 hrs; design: species or system Blautia obeum ATCC 29174
# T1 sequence (A0A173Z7B1 whole entry): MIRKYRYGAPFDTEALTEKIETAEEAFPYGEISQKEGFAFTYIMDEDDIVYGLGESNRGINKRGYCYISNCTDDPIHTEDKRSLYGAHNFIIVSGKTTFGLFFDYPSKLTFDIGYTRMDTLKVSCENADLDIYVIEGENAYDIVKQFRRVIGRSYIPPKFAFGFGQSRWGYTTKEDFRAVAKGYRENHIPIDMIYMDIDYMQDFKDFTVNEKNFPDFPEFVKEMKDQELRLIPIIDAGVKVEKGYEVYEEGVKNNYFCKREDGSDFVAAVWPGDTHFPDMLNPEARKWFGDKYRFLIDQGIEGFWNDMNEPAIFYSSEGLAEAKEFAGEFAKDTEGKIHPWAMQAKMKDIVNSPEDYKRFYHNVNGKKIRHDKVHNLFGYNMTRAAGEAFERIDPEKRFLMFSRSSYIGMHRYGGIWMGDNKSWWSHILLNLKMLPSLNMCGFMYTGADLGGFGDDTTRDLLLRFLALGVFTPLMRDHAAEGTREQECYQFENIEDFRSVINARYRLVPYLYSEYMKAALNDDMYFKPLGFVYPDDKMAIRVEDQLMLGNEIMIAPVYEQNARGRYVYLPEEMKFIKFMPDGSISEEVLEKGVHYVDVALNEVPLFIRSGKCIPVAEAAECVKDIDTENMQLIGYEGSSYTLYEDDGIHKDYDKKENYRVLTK
# Procedure, shortened: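 Enzyme from E. coli BL21-DE3/pET12b grown in LB at 37 °C and induced with 0.5 mM IPTG for 8 h. Cells were sonicated in 50 mM bis-TRIS propane pH 8.0 and the lysate clarified. Enzyme (5.2 mg/mL) was preincubated with test agents for 10 min at 37 °C. pNP-α-glucoside was added (20 mM stock) and incubated for 3 h at 37 °C.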
# Rattus norvegicus = species: Rattus norvegicus; assay: Potency index, ratio of acarbose IC50 to test compound IC50 for rat intestinal alpha-glucosidase
IC50 [2] [µM],SMILES,further results
100,C[C@H]1O[C@H](O[C@H]2[C@H](O)[C@@H](O)[C@@H](O[C@H]3[C@H](O)[C@@H](O)C(O)O[C@@H]3CO)O[C@@H]2CO)[C@H](O)[C@@H](O)[C@@H]1N[C@H]1C=C(CO)[C@@H](O)[C@H](O)[C@H]1O (stereo partly specified) [ACARBOSE],Activity (Mus musculus [1]): Active
200,O=c1cc(-c2ccc(O)cc2)oc2cc(O[C@@H]3O[C@H](CO)[C@@H](O)[C@H](O)[C@H]3O)cc(O)c12 [APIGETRIN],
500,C[C@@H]1CC[C@@]23COC(=O)C2=C[C@@H](O[C@@H]2O[C@H](CO)[C@@H](O)[C@H](O)[C@H]2O)C[C@@H]3[C@]1(C)CCc1ccoc1,Activity (Mus musculus [3]): Dose-dependent effect; IC50 (Alpha-glucosidase): 400 µM
> 10000,CC(=O)CC[C@]1(C)[C@H](C)CC[C@@]23COC(=O)C2=C[C@@H](O[C@@H]2O[C@H](CO)[C@@H](O)[C@H](O)[C@H]2O)C[C@@H]31,
> 10000,CO[C@@H]1C=C(CC[C@]2(C)[C@H](C)CC[C@@]34COC(=O)C3=C[C@@H](O[C@@H]3O[C@H](CO)[C@@H](O)[C@H](O)[C@H]3O)C[C@@H]42)C(=O)O1,
> 10000,COC1OC(=O)C=C1CC[C@]1(C)[C@H](C)CC[C@@]23COC(=O)C2=C[C@@H](O[C@@H]2O[C@H](CO)[C@@H](O)[C@H](O)[C@H]2O)C[C@@H]31 (stereo partly specified),
1800,COc1ccc(-c2cc(=O)c3c(O)c(O)c(OC)cc3o2)cc1OC,
> 10000,C[C@@H]1CC[C@@]23COC(=O)C2=C[C@@H](O[C@@H]2O[C@H](CO)[C@@H](O)[C@H](O)[C@H]2O)C[C@@H]3[C@]1(C)CCC1=CCOC1=O,
39,COc1cc(-c2cc(=O)c3c(O)c(O)c(OC)cc3o2)ccc1Oc1ccc(-c2cc(=O)c3c(O)c(O)c(OC)cc3o2)cc1OC,Ratio IC50 (Rattus norvegicus): 2.5

SMILES,IC50 [2] [µM],further results
COc1cc2oc(-c3ccc(O)c(O)c3)cc(=O)c2c(O)c1O,810,Activity (Mus musculus [3]): Dose-dependent effect; IC50 (Alpha-glucosidase): 60 µM
